Assay results published in ChEMBL document CHEMBL2417459, “Chrysophaentins are competitive inhibitors of FtsZ and inhibit Z-ring formation in live bacteria” (Bioorg Med Chem, 2013).
Values after ≈ are worked out from the molar mass of the structure shown. Active and inactive are the calls of the source. The calls are words filed in the database; no cut-off is given here.

Key:
Escherichia coli [1] = experiment: Inhibition of C-terminal YFP-fused Escherichia coli FtsZ cloned in Escherichia coli envA1 assessed as mislocalization of protein throughout cell at 120 uM after 30 to 60 mins by fluorescence microscopic analysis
Summary of the method: (§1)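 envA1 carrying arabinose-inducible pFtsZ-YFP grown in LB with 20 µg/mL chloramphenicol at 37 °C to OD600 ~0.2, then induced with 0.4% L-arabinose for 30 min. Cells washed in PBS/tetracycline and resuspended in LB. 1 mL aliquots treated in 1% MeOH or 1% DMSO for 30 or 60 min. Imaged by confocal fluorescence (ex 488, em 558) plus DIC, 100× objective.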

Escherichia coli [2] = experiment: Inhibition of recombinant Escherichia coli FtsZ GTPase activity expressed in Escherichia coli BL21 (DE3) assessed as production of inorganic phosphate up to 600 uM after 10 mins by malachite green-phosphomolybdate colorimetric assay in presence of triton X-100
Summary of the method: (§2)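 Recombinant EcFtsZ, purified by ammonium sulfate precipitation, ion exchange and gel filtration, used at 2 µM with 0.25 mM GTP in 50 mM MES pH 6.0, 100 mM KCl, 5 mM MgCl2. Incubated 10 min at 23 °C with serially diluted inhibitor. Pi read at 635 nm by malachite green-phosphomolybdate against a standard curve to give IC50. Triton X-100 at 0.01% where stated.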

[3] = molecular target: T1, Cell division protein FtsZ (Bacillus subtilis) (UniProt A5Z1V5); experiment: Displacement of mant-GTP from Bacillus subtilis FtsZ assessed as equilibrium association constant by fluorescence anisotropy analysis
T1 sequence (whole entry): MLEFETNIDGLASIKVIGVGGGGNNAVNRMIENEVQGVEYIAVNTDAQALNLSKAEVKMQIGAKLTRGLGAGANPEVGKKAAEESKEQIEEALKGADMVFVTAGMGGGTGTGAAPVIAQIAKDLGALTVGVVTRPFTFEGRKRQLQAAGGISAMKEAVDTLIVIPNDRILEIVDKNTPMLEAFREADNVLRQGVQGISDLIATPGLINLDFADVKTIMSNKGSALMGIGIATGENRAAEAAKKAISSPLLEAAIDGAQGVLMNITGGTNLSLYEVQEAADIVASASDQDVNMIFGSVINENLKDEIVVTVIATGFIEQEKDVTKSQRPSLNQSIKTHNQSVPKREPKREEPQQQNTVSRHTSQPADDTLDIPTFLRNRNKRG
Summary of the method: (§3)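 Nucleotide-free B. subtilis FtsZ (380 nM) with mant-GTP (500 nM), titrated with competitor. Displacement read as the change in fluorescence anisotropy and fit by least squares to a simple competition model. GTP (150 µM) served as the displacement control.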

[4] = molecular target: T1, Cell division protein FtsZ (Bacillus subtilis); experiment: Inhibition of Bacillus subtilis SU570 GFP-fused FtsZ assessed as perturbation of Z-ring formation at 12 uM after 60 mins by fluorescence microscopic analysis
[5] = molecular target: T2, Cell division protein FtsZ (Staphylococcus aureus, UniProt P0A031); experiment: Inhibition of recombinant Staphylococcus aureus FtsZ GTPase activity expressed in Escherichia coli BL21 (DE3) assessed as production of inorganic phosphate after 20 mins by malachite green-phosphomolybdate colorimetric assay
T2 sequence (P0A031 whole entry): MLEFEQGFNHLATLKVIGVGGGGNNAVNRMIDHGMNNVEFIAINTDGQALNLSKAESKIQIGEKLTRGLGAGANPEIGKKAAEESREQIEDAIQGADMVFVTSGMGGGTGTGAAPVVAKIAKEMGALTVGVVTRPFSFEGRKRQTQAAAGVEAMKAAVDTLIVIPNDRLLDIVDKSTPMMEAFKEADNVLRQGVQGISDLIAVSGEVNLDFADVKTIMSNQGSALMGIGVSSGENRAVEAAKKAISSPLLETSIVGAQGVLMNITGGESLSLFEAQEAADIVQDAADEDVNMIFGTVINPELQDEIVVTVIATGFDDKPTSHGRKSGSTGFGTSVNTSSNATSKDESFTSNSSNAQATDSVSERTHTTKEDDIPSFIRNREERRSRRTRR
Summary of the method: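 SaFtsZ (recombinant; stored at −80 °C in 50 mM Tris pH 7.4, 50 mM KCl, 1 mM EDTA, 10% glycerol), 6 µM, with 0.25 mM GTP in 50 mM MES pH 6.0, 100 mM KCl, 5 mM MgCl₂. Run 20 min at 30 °C with serially diluted inhibitor. Pi read at 635 nm against a standard curve to give IC₅₀. DMSO control up to 8%.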

Escherichia coli [6] = experiment: Antibacterial activity against Escherichia coli K12 C600 envA1 assessed as growth inhibition after 18 hrs by microbroth dilution method; conditions: envA1, 18 h
[7] = Inhibition of recombinant Escherichia coli FtsZ GTPase activity expressed in Escherichia coli BL21 (DE3) assessed as production of inorganic phosphate after 10 mins by malachite green-phosphomolybdate colorimetric assay; summary of the method: as §2
[8] = molecular target: T3, Cell division protein FtsZ (Staphylococcus aureus) (UniProt P0A031); experiment: Inhibition of recombinant Staphylococcus aureus FtsZ GTPase activity expressed in Escherichia coli BL21 (DE3) assessed as production of inorganic phosphate up to 600 uM after 20 mins by malachite green-phosphomolybdate colorimetric assay in presence of triton X-100
T3 sequence (whole entry): T2 sequence (P0A031 whole entry)
Summary of the method: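 Recombinant SaFtsZ at 6 µM with 0.25 mM GTP in 50 mM MES pH 6.0, 100 mM KCl, 5 mM MgCl2, plus 0.01% Triton X-100. Incubated 20 min at 30 °C with serially diluted inhibitor. Pi measured at 635 nm by malachite green-phosphomolybdate against a standard curve.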

[9] = molecular target: T1, Cell division protein FtsZ (Bacillus subtilis); experiment: Displacement of [3H]-GTP from Bacillus subtilis FtsZ assessed as equilibrium association constant by scintillation counting assay
Summary of the method: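 Nucleotide-free B. subtilis FtsZ (70 nM) incubated with 3H-GTP (100 nM) and competitor. FtsZ-bound label measured by co-sedimentation and scintillation counting. 3H-GTP binding constant determined separately. Data fit to a simple competition model.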

Escherichia coli [10] = experiment: Inhibition of C-terminal YFP-fused Escherichia coli FtsZ cloned in Escherichia coli envA1 assessed as protein dispersion in from of patches throughout cytoplasm at 340 uM after 30 to 60 mins by fluorescence microscopic analysis; summary of the method: as §1
[11] = molecular target: T4, Cell division protein FtsZ (Bacillus subtilis, UniProt A5Z1V5); experiment: Inhibition of Bacillus subtilis FtsZ GTPase activity assessed as production of inorganic phosphate measured up to 60 mins by malachite green-phosphomolybdate colorimetric assay
T4 sequence (A5Z1V5 whole entry): T1 sequence (whole entry)

[12] = molecular target: T1, Cell division protein FtsZ (Bacillus subtilis); experiment: Displacement of mant-GTP from Bacillus subtilis FtsZ by fluorescence anisotropy analysis; summary of the method: as §3
Escherichia coli [13] = experiment: Inhibition of C-terminal YFP-fused Escherichia coli FtsZ cloned in Escherichia coli envA1 assessed as Z ring formation at 340 uM after 30 to 60 mins by fluorescence microscopic analysis; summary of the method: as §1
Escherichia coli [14] = experiment: Inhibition of C-terminal YFP-fused Escherichia coli FtsZ cloned in Escherichia coli envA1 assessed as protein dispersion in from of patches throughout cytoplasm at 125 uM after 30 to 60 mins by fluorescence microscopic analysis; summary of the method: as §1
Escherichia coli [15] = experiment: Inhibition of C-terminal YFP-fused Escherichia coli FtsZ transformed in Escherichia coli envA1 assessed as Z ring formation at 125 uM after 30 to 60 mins by fluorescence microscopic analysis; summary of the method: as §1
Escherichia coli [16] = experiment: Inhibition of C-terminal YFP-fused Escherichia coli FtsZ cloned in Escherichia coli envA1 assessed as mislocalization of protein throughout cell at 680 uM after 30 mins by fluorescence microscopic analysis; summary of the method: as §1
Escherichia coli [17] = experiment: Inhibition of C-terminal RFP-fused Escherichia coli FtsZ cloned in Escherichia coli envA1 assessed as intact red fluorescent Z-ring formation at 680 uM after 30 to 60 mins by fluorescence microscopic analysis
Summary of the method: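 envA1 carrying arabinose-inducible pFtsZ-tdTomato (pFtsZ-RFP), induced and treated by the same protocol, 680 µM for 30 min. Red fluorescence imaged (ex 555, em 630) alongside the yellow channel and DIC at 30 and 60 min post induction.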

Escherichia coli [18] = experiment: Inhibition of C-terminal YFP-fused Escherichia coli FtsZ cloned in Escherichia coli envA1 assessed as mislocalization of protein in polar region at 4.9 uM after 30 to 60 mins by fluorescence microscopic analysis; summary of the method: as §1

CCN(CC)CCNc1nc(/C=C/c2ccc(Cl)cc2)nc2cc3ccccc3cc12
inhibition (Escherichia coli [1]): Active

COc1cc(C/C=C(/Cl)Cc2cc(O)cc(O)c2)c(OC)cc1Cl
inhibition (Escherichia coli [2]): Active
Ka [3]: 1.5 ×10⁵ /M
inhibition [4]: Active
IC50 [5]: 38 µM
MIC50 (Escherichia coli [6]): 84 µM (≈ 31 µg/mL)
IC50 [7]: 37 µM
inhibition [8]: Active
Ka [9]: 0.87 ×10⁵ /M
inhibition (Escherichia coli [10]): Active
IC50 [11]: 70 µM
inhibition [12]: Dose-dependent effect
inhibition (Escherichia coli [13]): Active

Oc1cc(O)c2c(c1)C/C(Cl)=C\Cc1cc(c(Cl)cc1O)Oc1c(O)cc(cc1O)C/C(Cl)=C\Cc1cc(c(Cl)cc1O)O2
inhibition (Escherichia coli [2]): Active
IC50 [5]: 67 µM
inhibition (Escherichia coli [14]): Active
MIC50 (Escherichia coli [6]): 27 µM (≈ 18.3 µg/mL)
IC50 [7]: 9.9 µM
inhibition [8]: Active
inhibition (Escherichia coli [15]): Active

COc1ccc2cc3[n+](cc2c1OC)CCc1cc2c(cc1-3)OCO2
inhibition (Escherichia coli [16]): Active
inhibition (Escherichia coli [17]): inactive

Oc1ccc(Cl)cc1Cc1cc(Cl)cc(Cc2cc(Cl)ccc2O)c1O
inhibition (Escherichia coli [18]): Active
